Results taken from PubChem BioAssay AID624165 (Southern Research Specialized Biocontainment Screening …, 2012).
The source made the active and inactive calls.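 Rule for the calls: active = inhibition of 30% or more at any tested concentration; inactive = the rest.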

tested on: Plasmodium falciparum M18 aspartyl aminopeptidase (PfM18AAP); assay: inhibition of P. falciparum M18 aspartyl aminopeptidase – biochemical, QFRET, H-Glu-NHMec substrate, set 3, selectivity assay for PFM1AAP inhibitor project, dose response (AID 624165); conditions: Recombinant PfM18AAP, H-Glu-NHMec fluorogenic cleavage; series mostly up to 100 µM; inhibition: at the top concentration
Method in brief: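 Benchmarks: no-enzyme background wells / Test system: purified recombinant PfM18AAP, M18 aspartyl aminopeptidase of Plasmodium falciparum / Quantity: enzyme 5 µg/mL / Schedule: enzyme reaction 90 min at room temperature / Repeats: each compound tested in triplicate / Compound dosing: 10-point twofold dilution series, 100 down to 0.2 µM / Detection: fluorescence, excitation 370 nm, emission 460 nm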

inhibition, inactive:
O=C(NCc1cccc(F)c1)C1CCN(S(=O)(=O)c2ccc(Br)cc2)CC1 5.49%
O=C(NCCc1ccc2c(c1)OCO2)C1CCN(S(=O)(=O)c2ccc(Br)cc2)CC1 0.75%
O=C(NCCc1ccc2c(c1)OCO2)C1CCN(S(=O)(=O)c2sccc2Br)CC1 5.41%
O=C(Nc1ccc2c(c1)OCO2)C1CCN(S(=O)(=O)c2ccc(Br)cc2)CC1 -2.22%
O=C(Nc1ccc2c(c1)OCO2)C1CCN(S(=O)(=O)c2ccc(Br)s2)CC1 1.63%
O=C(NCCc1ccc2c(c1)OCO2)C1CCN(S(=O)(=O)c2ccc(Cl)s2)CC1 3.06%
O=C(NCc1ccc(F)cc1)C1CCN(S(=O)(=O)c2cc(Br)c(Br)s2)CC1 11.3%
O=C(NCc1ccccc1F)C1CCN(S(=O)(=O)c2ccc(Cl)s2)CC1 6.81%
O=C(Nc1ccc2c(c1)OCO2)C1CCN(S(=O)(=O)c2sccc2Br)CC1 -1.28%
O=C(NCc1cccc(F)c1)C1CCN(S(=O)(=O)c2sccc2Br)CC1 4.41%
O=C(NCc1cccc(F)c1)C1CCN(S(=O)(=O)c2ccc(Br)s2)CC1 2.41%
O=C(NCc1cccc(F)c1)C1CCN(S(=O)(=O)c2cc(Br)c(Br)s2)CC1 2.39%
O=C(NCc1ccc2c(c1)OCO2)C1CCN(S(=O)(=O)c2cc(Br)c(Br)s2)CC1 4.8%
O=C(NCc1ccc2c(c1)OCO2)C1CCN(S(=O)(=O)c2ccc(Cl)s2)CC1 10.5%
O=C(NCc1ccc(F)cc1)C1CCN(S(=O)(=O)c2sccc2Br)CC1 4.56%
O=C(NCc1cccc(F)c1)C1CCN(S(=O)(=O)c2ccc(Cl)s2)CC1 11.8%
O=C(NCc1ccc2c(c1)OCO2)C1CCN(S(=O)(=O)c2sccc2Br)CC1 4.54%
O=C(NCc1ccccc1F)C1CCN(S(=O)(=O)c2sccc2Br)CC1 1.26%
O=C(NCc1ccc2c(c1)OCO2)C1CCN(S(=O)(=O)c2ccc(Br)cc2)CC1 3.21%
O=C(Nc1ccc2c(c1)OCO2)C1CCN(S(=O)(=O)c2ccc(Cl)s2)CC1 2.63%
O=C(NCCc1ccc2c(c1)OCO2)C1CCN(S(=O)(=O)c2cc(Br)c(Br)s2)CC1 6.44%
O=C(NCc1ccccc1F)C1CCN(S(=O)(=O)c2ccc(Br)cc2)CC1 1.27%
O=C(NCc1ccccc1F)C1CCN(S(=O)(=O)c2ccc(Br)s2)CC1 5.87%
O=C(NCc1ccc(F)cc1)C1CCN(S(=O)(=O)c2ccc(Cl)s2)CC1 -10%
O=C(Nc1ccc2c(c1)OCO2)C1CCN(S(=O)(=O)c2cc(Br)c(Br)s2)CC1 -0.06%
O=C(NCc1ccc(F)cc1)C1CCN(S(=O)(=O)c2ccc(Br)cc2)CC1 14.5%
O=C(NCc1ccc2c(c1)OCO2)C1CCN(S(=O)(=O)c2ccc(Br)s2)CC1 -8.16%
O=C(NCc1ccc(F)cc1)C1CCN(S(=O)(=O)c2ccc(Br)s2)CC1 2.15%
O=C(NCc1ccccc1F)C1CCN(S(=O)(=O)c2cc(Br)c(Br)s2)CC1 1.25%
O=C(NCCc1ccc2c(c1)OCO2)C1CCN(S(=O)(=O)c2ccc(Br)s2)CC1 6.12%
